Shown is part of a subset that was picked to be rich in hits.
Lmaj promast: reduces viability of Leishmania major promastigotes; resazurin fluorescence viability; inhibition, % at 10 µM; hit rate 9% among 200,000; AID 1063; in the data active = inhibition above about 50%;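 note: promastigotes grown with compound for 44 hours at 28 °C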
Hsp70 act: switches on Hsp70 transcription. hit rate 0.04% among 200,000. activation, % at 10 µM. AID 1203. HeLa Hsp70 promoter luciferase reporter, luminescence; scaled: vehicle 0, proteasome-inhibitor control 100%;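 active = activation above the mean across all tested compounds plus 3 SD, cutoff set per campaign, cut at about 5.5% in these data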;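 note: 100% = MG132 at 30 µM as the positive control and 0% = DMSO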
T cruzi inh: T. cruzi replication inhibition. T. cruzi beta-gal in NIH3T3, luminescence, 90 h. inhibition, % (concentration not given with the values). hit rate 1.4% among 300,000. AID 1885;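 active = mean inhibition across valid replicates above about 55%, limit read from the data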;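 note: signal also drops with host cell toxicity which is not excluded here; 0% = plate median of DMSO wells and 100% = zero luminescence signal; higher percent means less beta-gal luminescence so fewer parasites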
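Assay system: NIH/3T3 fibroblasts plus reporter T. cruzi. Amount: NIH/3T3 cells, 5,000 per well. Buffer or medium: DMEM, 2% fetal bovine serum. Doses: compound pinned at 50 nL/well, DMSO. Schedule: ≥90 h infection period, 3 h prior cell attachment. Signal: luminescent β-galactosidase signal after 60 min lysis. Read-out: parasite load inhibition, %.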
HSF1 inh: HSF1 inhibition. NIH3T3-HGL HSE-luciferase, MG132-induced, luminescence 8 h; stronger effect = lower value. activity change, negative = inhibition, % at 7.5 µM (by protocol). hit rate 0.77% among 300,000. AID 2098;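 active = more than half of replicate wells show activity change below -50%, luminescence cut by over half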;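 note: luciferase reports HSF-1 transcriptional activity via heat shock element; 0% = median of DMSO wells and -100% = zero luminescence signal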
HSF-1 act: increases HSF-1 driven luciferase reporter signal. activation, % at 9 µM. AID 504408. NIH3T3-HGL HSF-1 luciferase reporter, MG132, 8 h; 100% = twice DMSO control signal. hit rate 1.7% among 300,000;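 active = mean replicate activation of at least 50% with a set share of replicates each reaching 50%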;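 note: 0% = median of the neutral control wells and 100% = twice that signal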
The depositor's hits bear a star; ? = inconclusive; · = not tested or not shown.

SMILES	Lmaj promast	Hsp70 act	T cruzi inh	HSF1 inh	HSF-1 act
CCn1c(CNc2ccc(Cl)cc2)nnc1SCC(=O)NCc1ccccc1	-4	0	9	44	60*
CCOC(=O)C1CCCN(CCC(=O)Nc2cc(OC)ccc2OC)C1 (stereo not given)	·	·	0	-51*	-62
Cc1nn(Cc2ccccc2)c2sc(C(=O)N3CCN(Cc4ccc5c(c4)OCO5)CC3)cc12	75*	0	50	-1	8
O=C(CSc1ccccn1)C12CC3CC(CC(C3)C1)C2	15	0	25	10	18
CCOc1ccc(NC(=O)COC(=O)C2(C)CC2(Cl)Cl)c([N+](=O)[O-])c1 (stereo not given)	-1	0	8	-53*	-62
COc1c(OC(C)=O)ccc(/C=C/c2ccc3ccccc3n2)c1[N+](=O)[O-]	-3	1	-28	33	65*
Cc1cccc(C(=O)c2cn[nH]c2-c2ccccc2O)c1	·	·	-1	-10	5
CCOc1cccc2cc(C(=O)N3CCN(C/C=C/c4ccccc4)CC3)c(=O)oc12	96*	0	12	-3	23
OCCN1CCN(CC#CCC(c2ccccc2)c2ccccc2)CC1	·	·	14	5	6
CN=C1SC(CC(=O)Nc2ccc(F)cc2F)C(=O)N1/N=C/c1ccc(OC(F)F)c(OC)c1 (stereo not given)	14	0	31	8	-4
CCN=c1scc(-c2ccc(F)cc2)n1/N=C/c1ccccn1	25	0	14	10	34
O=C1CCC/C(=N/Nc2ccc(Cl)cc2)C1	99*	0	9	·	·
COc1ccccc1N1CCN(C(=O)C(C)CS(=O)(=O)c2ccc3c(c2)NC(=O)CS3)CC1 (stereo not given)	·	·	-3	5	11
CC(C)c1ccc(OCC(=O)N2CCN(C(=O)c3ccco3)CC2)cc1	·	·	6	-2	9
COC(=O)c1ccc(CSc2nc3ccccc3[nH]2)o1	4	0	1	9	11
COc1cc(CNc2ccc(N3CCN(C(C)=O)CC3)cc2)ccc1OCc1ccccc1	-5	1	-8	17	16
CCOC(=O)C1CCC(CNCc2ccc(Cl)cc2)CC1 (stereo not given)	92*	0	11	0	-4
CCOC(=O)N1CCC(Nc2cccc(SC)c2)CC1	96*	0	20	29	?
COc1ccc(-n2cc(CNCc3cnc4ccccn34)c(-c3cccc(F)c3)n2)cc1	42	0	29	-6	-9
Cc1ccc(N2C(N)=C(C#N)C(c3cccs3)C3=C2CC(C)(C)CC3=O)cc1 (stereo not given)	98*	0	13	-8	10
CCOc1ccc(Nc2ncnc3ccc([N+](=O)[O-])cc23)cc1	24	0	59*	-40	-43
Cc1nc(C)c(-c2csc(Nc3ncccc3C)n2)s1	·	·	6	34	61*
COc1cc(Cl)c(C)cc1NC(=O)CSc1ccc(C)cc1	-2	0	9	38	80*
COC(=O)CSc1[nH]c2ccc(F)cc2c1[N+](=O)[O-]	·	·	-8	0	-2
COc1cc(NC(=O)CSc2nnc3c(C)cc4c(C)ccc(C)c4n23)c(C(=O)O)cc1OC	-4	0	-13	1	18
SMILES	Lmaj promast	Hsp70 act	T cruzi inh	HSF1 inh	HSF-1 act
CCC(OCC(O)CN1CCN(CCN2C(=O)c3cccc4cccc(c34)C2=O)CC1)c1ccccc1 (stereo not given)	97*	0	1	18	27
c1ccc2c(c1)[nH]c1c(N3CCN(C4CCCCC4)CC3)ncnc12	78*	-1	-7	26	-8
O=C(/C=C/c1ccc(Cl)cc1Cl)N(Cc1ccccc1)C1CCS(=O)(=O)C1 (stereo not given)	84*	1	12	20	52*
Cc1cccc(NC2=C(NC(=O)c3ccccc3)C(=O)c3ccccc3C2=O)c1	52*	0	-4	12	36
N/C(=N\OC(=O)C1CCCCC1)c1ccc(Cl)cc1	·	·	-5	39	85*
O=C(/C=C/c1ccccc1)CC(O)(c1ccccc1)C(F)(F)C(F)F (stereo not given)	100*	0	0	3	15
COc1cccc(NC(=O)CN(C)C(=O)c2ccc(-c3ccccc3Cl)o2)c1	·	·	1	10	12
CCCc1cc(=O)[nH]c(SCC(=O)Nc2ccc([N+](=O)[O-])cc2C#N)n1	·	·	1	13	23
NS(=O)(=O)c1ccc(NC(=O)c2ccc(S(=O)(=O)N3CCc4ccccc43)cc2)cc1	-7	0	15	-6	-8
CCn1c(SCC(=O)NCc2ccco2)nc2ccccc2c1=O	-1	0	-4	5	15
O=C(CCC1CCCN(Cc2cccc(Cl)c2)C1)NCc1ccccc1F (stereo not given)	·	·	61*	2	5
CCOC(=O)C1C(=O)OC(C)(C)C1C(C)C(=O)c1ccc(C)cc1 (stereo not given)	0	0	0	-52*	-59
C(=C\c1ccccc1)/CSc1nnc(-c2cnccn2)n1Cc1ccco1	100*	0	0	14	12
COc1ccc(C2=NC(c3ccccc3)CO2)cc1 (stereo not given)	-5	1	-3	11	25
COc1cc(OC)nc(Oc2ccccc2C(=O)Oc2ccc(Cl)cc2)n1	5	0	-4	-86*	-90
Cc1ccc(C(=O)Nc2ccc(Cl)cc2C)c(Cl)c1	1	0	-10	49	67*
CCOc1ccccc1NC(=O)C(=O)NCCC1=CCCCC1	-5	0	23	5	12
CCOc1cc(/C=N/NC(=O)C(C)Sc2ccccc2)ccc1O (stereo not given)	-4	0	-14	-2	-1
CC1CC(N(C(=O)c2ccc(Cl)cc2)c2ccccc2)c2ccccc2N1C(=O)c1ccco1 (stereo not given)	57*	0	44	3	16
Cc1[nH][nH]c(=O)c1C=NCc1cccs1	-9	0	-15	27	69*
COc1ccc(CCN(C)C2CCCN(C(=O)c3sccc3C)C2)cc1OC (stereo not given)	·	·	16	2	-2
CCc1ccccc1NC(=O)NC1CC2CCC(C1)N2Cc1cccs1 (stereo not given)	76*	0	-9	-2	10
OC(COCc1ccc2c(c1)OCO2)CN1CCC(Cc2ccccc2)CC1 (stereo not given)	87*	0	35	-5	-2
COc1ccc(NC(=O)CCCc2nnc3n(C)c(=O)c4sccc4n23)cc1	·	·	-12	-3	-1
Cc1cc(OCC(=O)NC(Cc2ccc(Cl)cc2)C(=O)O)c2c(C)c(C)c(=O)oc2c1 (stereo not given)	·	·	-23	-2	10
O=C(Nc1cc(C(F)(F)F)ccc1-n1cncn1)c1ccc(-c2ccccc2)cc1	90*	0	74*	-2	-2
CN(C)S(=O)(=O)c1ccc(Oc2ccccc2)cc1	98*	0	-5	3	16

Screening results (PubChem)
